Measured values published in ChEMBL document CHEMBL4004835, “Discovery of Novel Disruptor of Silencing Telomeric 1-Like (DOT1L) Inhibitors using a Target-Specific Scoring Function for the (S)-Adenosyl-l-methionine (SAM)-Dependent Methyltransferase Family” (J Med Chem, 2017).

How the values were obtained:
MV4-11 [1] = assay: Induction of apoptosis in human MV4-11 cells assessed as viable cells at 12.5 uM after 72 hrs by annexin V/FITC and propidium iodide staining-based flow cytometric analysis (reference value: 90.3 %); format: functional; settings: MV4-11, 72 h, read-out: Activity
MV4-11 [2] = assay: Induction of apoptosis in human MV4-11 cells assessed as necrotic cells at 6.25 uM after 72 hrs by annexin V/FITC and propidium iodide staining-based flow cytometric analysis (reference value: 0.04 %); format: functional
MV4-11 [3] = assay: Induction of apoptosis in human MV4-11 cells assessed as late apoptotic cells at 12.5 uM after 72 hrs by annexin V/FITC and propidium iodide staining-based flow cytometric analysis (reference value: 4.02 %); format: functional
MV4-11 [4] = assay: Induction of apoptosis in human MV4-11 cells assessed as early apoptotic cells at 25 uM after 72 hrs by annexin V/FITC and propidium iodide staining-based flow cytometric analysis (reference value: 5.66 %); format: functional
MV4-11 [5] = assay: Induction of apoptosis in human MV4-11 cells assessed as viable cells at 6.25 uM after 72 hrs by annexin V/FITC and propidium iodide staining-based flow cytometric analysis (reference value: 90.3 %); format: functional; settings: MV4-11, 72 h, read-out: Activity
HL-60 = assay: Cytotoxicity against human HL60 cells assessed as reduction in cell viability after 72 hrs by alamar blue assay; format: functional, cell-based; settings: HL-60, 72 h
How it was run: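 Cells cultured in RPMI 1640 with 10% FBS and 1% penicillin/streptomycin, treated with a range of concentrations or equal DMSO, 37 °C, 5% CO2, 72 h. Viability read by alamar blue (ex 544/em 590 nm); percent proliferation and IC50 curve fitted.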

[6] = biological target: Histone-lysine N-methyltransferase EZH2 (Homo sapiens) (UniProt Q15910); assay: Inhibition of EZH2 (unknown origin) at 50 and 100 uM preincubated for 15 mins followed by substrate and [3H]-SAM addition for 60 mins in presence of H3K27me peptide measured after 60 mins by liquid scintillation counting method
How it was run: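 In modified Tris buffer with H3K27me peptide, enzyme preincubated 15 min at room temperature; substrate added to start; stopped with cold SAM; mix on Flashplate at least 60 min at room temperature, washed with water plus 0.1% Tween-20, read by scintillation counting.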

MV4-11 [7] = assay: Induction of cell cycle arrest in human MV4-11 cells assessed as accumulation at G2 phase at 50 uM after 48 hrs by propidium iodide/RNase-staining based flow cytometric analysis (reference value: 7.44 %); format: functional
How it was run: (§1)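 MV4-11 cells (2 × 10^6) seeded in 12-well dishes, treated with different concentrations for 48 h, processed with a PI/RNase staining kit and analysed for cell-cycle distribution by FACSCalibur flow cytometry.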

MV4-11 [8] = assay: Induction of cell cycle arrest in human MV4-11 cells assessed as accumulation at G1 phase at 12.5 uM after 48 hrs by propidium iodide/RNase-staining based flow cytometric analysis (reference value: 68.16 %); format: functional; how it was run: as §1
MV4-11 [9] = assay: Induction of cell cycle arrest in human MV4-11 cells assessed as accumulation at S phase at 50 uM after 48 hrs by propidium iodide/RNase-staining based flow cytometric analysis (reference value: 24.40 %); format: functional; how it was run: as §1
MV4-11 [10] = assay: Induction of cell cycle arrest in human MV4-11 cells assessed as accumulation at G1 phase at 50 uM after 48 hrs by propidium iodide/RNase-staining based flow cytometric analysis (reference value: 68.16 %); format: functional; how it was run: as §1
[11] = biological target: T1, Histone-lysine N-methyltransferase, H3 lysine-79 specific (Homo sapiens, UniProt Q8TEK3); assay: Inhibition of N-terminal 6His-tagged human DOT1L (1 to 416 residues) expressed in Escherichia coli BL21(DE3) at 50 uM preincubated for 15 mins followed by [3H]-SAM addition measured after 120 mins by radioactive methylation assay
How it was run: (§2)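 DOT1L and compound preincubated 15 min at room temperature; oligonucleosome and 3H-SAM added; reaction 120 min at room temperature, stopped with cold SAM; transferred to 0.5% PEI-pretreated filter plate, washed 3× with water, read by liquid scintillation counting.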
Target sequence in this assay (Q8TEK3 whole entry, looked up, the tested form may be a part): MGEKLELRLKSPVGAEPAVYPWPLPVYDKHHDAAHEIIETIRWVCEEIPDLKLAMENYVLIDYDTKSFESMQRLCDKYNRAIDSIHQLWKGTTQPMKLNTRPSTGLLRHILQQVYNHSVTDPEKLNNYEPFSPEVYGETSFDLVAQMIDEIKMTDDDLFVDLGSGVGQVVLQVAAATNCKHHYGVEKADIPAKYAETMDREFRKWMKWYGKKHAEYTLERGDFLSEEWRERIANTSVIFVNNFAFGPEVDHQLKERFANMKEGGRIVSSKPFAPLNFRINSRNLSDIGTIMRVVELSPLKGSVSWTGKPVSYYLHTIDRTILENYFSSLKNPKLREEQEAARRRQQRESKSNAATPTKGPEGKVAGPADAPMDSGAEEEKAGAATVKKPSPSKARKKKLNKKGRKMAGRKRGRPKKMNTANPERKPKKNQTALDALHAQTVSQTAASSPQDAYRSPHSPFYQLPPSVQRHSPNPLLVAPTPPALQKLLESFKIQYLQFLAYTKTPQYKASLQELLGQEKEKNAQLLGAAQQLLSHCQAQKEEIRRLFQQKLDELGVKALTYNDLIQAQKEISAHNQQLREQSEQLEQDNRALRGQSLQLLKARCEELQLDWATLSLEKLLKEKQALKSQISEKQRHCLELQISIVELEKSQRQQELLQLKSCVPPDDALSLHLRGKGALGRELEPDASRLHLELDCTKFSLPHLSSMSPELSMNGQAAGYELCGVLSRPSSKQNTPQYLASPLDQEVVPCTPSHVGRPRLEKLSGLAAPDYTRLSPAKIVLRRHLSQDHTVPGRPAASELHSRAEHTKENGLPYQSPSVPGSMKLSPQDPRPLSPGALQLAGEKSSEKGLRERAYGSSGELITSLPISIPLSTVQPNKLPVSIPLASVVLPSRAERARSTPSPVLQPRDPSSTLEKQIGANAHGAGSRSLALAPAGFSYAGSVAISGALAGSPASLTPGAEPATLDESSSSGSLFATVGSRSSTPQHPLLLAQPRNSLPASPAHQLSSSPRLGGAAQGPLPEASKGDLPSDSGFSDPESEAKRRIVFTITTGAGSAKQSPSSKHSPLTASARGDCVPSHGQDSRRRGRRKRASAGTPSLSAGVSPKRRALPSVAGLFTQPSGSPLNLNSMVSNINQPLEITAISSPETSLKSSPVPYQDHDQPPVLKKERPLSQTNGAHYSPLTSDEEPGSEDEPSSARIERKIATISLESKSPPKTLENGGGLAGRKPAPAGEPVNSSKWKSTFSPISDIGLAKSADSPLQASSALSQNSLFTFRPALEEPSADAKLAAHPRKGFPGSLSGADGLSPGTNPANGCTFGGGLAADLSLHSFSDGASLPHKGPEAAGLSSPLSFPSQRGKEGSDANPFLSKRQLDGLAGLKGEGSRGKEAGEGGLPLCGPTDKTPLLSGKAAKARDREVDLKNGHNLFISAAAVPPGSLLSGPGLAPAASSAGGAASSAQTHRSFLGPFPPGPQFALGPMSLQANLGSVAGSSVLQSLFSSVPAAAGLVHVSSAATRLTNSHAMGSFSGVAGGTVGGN

MV4-11 [12] = assay: Induction of apoptosis in human MV4-11 cells assessed as necrotic cells at 12.5 uM after 72 hrs by annexin V/FITC and propidium iodide staining-based flow cytometric analysis (reference value: 0.04 %); format: functional
MV4-11 [13] = assay: Induction of apoptosis in human MV4-11 cells assessed as late apoptotic cells at 25 uM after 72 hrs by annexin V/FITC and propidium iodide staining-based flow cytometric analysis (reference value: 4.02 %); format: functional
[14] = biological target: T1, Histone-lysine N-methyltransferase, H3 lysine-79 specific; assay: Inhibition of N-terminal 6His-tagged human DOT1L (1 to 416 residues) expressed in Escherichia coli BL21(DE3) at preincubated for 15 mins followed by [3H]-SAM addition measured after 120 mins by radioactive methylation assay; how it was run: as §2
Target sequence in this assay (Q8TEK3 whole entry, the tested form may be a part): as the sequence (Q8TEK3 whole entry, looked up, the tested form may be a part) above

MV4-11 [15] = assay: Induction of cell cycle arrest in human MV4-11 cells assessed as accumulation at G1 phase at 25 uM after 48 hrs by propidium iodide/RNase-staining based flow cytometric analysis (reference value: 68.16 %); format: functional; how it was run: as §1
[16] = biological target: Protein arginine N-methyltransferase 5 (Homo sapiens) (UniProt O14744); assay: Inhibition of PRMT5 (unknown origin) at 50 and 100 uM preincubated for 15 mins followed by substrate and [3H]-SAM addition for 60 mins measured after further 60 mins flashplate assay
How it was run: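 In modified Tris buffer, enzyme preincubated 15 min at room temperature; substrate and [3H]SAM added for 60 min at room temperature; stopped with cold SAM; transferred to a Flashplate for 60 min, washed 3× with water plus 0.1% Tween-20, read by MicroBeta.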

MV4-11 [17] = assay: Induction of apoptosis in human MV4-11 cells assessed as early apoptotic cells at 6.25 uM after 72 hrs by annexin V/FITC and propidium iodide staining-based flow cytometric analysis (reference value: 5.66 %); format: functional
MV4-11 [18] = assay: Induction of apoptosis in human MV4-11 cells assessed as necrotic cells at 50 uM after 72 hrs by annexin V/FITC and propidium iodide staining-based flow cytometric analysis (reference value: 0.04 %); format: functional

Histone-lysine N-methyltransferase EZH2 (Homo sapiens), sequence (Q15910 whole entry, looked up): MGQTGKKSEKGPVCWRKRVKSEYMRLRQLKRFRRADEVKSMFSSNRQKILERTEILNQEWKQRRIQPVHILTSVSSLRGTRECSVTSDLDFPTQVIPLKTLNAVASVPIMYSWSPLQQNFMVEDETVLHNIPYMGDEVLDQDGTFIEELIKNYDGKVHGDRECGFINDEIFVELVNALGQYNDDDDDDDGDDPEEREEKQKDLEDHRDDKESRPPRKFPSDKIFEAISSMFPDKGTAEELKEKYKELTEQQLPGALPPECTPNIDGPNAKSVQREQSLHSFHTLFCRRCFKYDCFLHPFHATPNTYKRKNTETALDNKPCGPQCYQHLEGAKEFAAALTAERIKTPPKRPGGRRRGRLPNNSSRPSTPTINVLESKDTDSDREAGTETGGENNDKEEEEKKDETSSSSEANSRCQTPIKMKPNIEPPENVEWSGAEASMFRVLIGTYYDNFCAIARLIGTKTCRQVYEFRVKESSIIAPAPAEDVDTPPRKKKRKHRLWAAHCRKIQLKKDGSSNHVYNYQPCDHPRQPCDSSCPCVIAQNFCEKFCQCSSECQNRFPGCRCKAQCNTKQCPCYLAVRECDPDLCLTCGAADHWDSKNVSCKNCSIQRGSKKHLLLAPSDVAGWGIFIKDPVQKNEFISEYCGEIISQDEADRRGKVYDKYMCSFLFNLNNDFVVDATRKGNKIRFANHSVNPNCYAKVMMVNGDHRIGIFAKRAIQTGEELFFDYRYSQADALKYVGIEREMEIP
Protein arginine N-methyltransferase 5 (Homo sapiens), sequence (O14744 whole entry): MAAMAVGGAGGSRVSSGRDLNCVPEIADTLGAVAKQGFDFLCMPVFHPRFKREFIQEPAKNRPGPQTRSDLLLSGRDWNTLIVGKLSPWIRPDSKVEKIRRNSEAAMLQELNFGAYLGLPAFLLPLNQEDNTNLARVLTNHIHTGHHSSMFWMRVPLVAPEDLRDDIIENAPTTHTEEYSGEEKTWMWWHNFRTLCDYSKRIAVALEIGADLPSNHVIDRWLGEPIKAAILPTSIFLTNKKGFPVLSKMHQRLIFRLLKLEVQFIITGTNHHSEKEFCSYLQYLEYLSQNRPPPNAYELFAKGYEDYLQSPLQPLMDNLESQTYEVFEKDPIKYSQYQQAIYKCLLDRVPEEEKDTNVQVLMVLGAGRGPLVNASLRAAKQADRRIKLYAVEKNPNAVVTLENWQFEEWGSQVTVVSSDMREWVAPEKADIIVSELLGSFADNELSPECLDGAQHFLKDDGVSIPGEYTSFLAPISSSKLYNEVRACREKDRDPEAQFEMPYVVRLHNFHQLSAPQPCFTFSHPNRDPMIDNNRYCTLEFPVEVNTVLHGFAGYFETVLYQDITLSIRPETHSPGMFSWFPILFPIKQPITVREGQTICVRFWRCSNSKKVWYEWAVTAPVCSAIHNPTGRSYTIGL

Fc1cccc(-c2nn3c(Cn4nnc5ccccc54)nnc3s2)c1
viability at 12.5 µM (MV4-11 [1]): 10.6%
Activity (MV4-11 [2]): 1.37%
Activity (MV4-11 [3]): 35.5%
Activity (MV4-11 [4]): 58.2%
viability at 6.25 µM (MV4-11 [5]): 24.2%
IC50 (HL-60): > 200 µM
inhibition [6]: < 40%
Activity (MV4-11 [7]): 0%
Activity (MV4-11 [8]): 70.27%
Activity (MV4-11 [9]): 17.76%
Activity (MV4-11 [10]): 82.24%
inhibition [11]: 68%
Activity (MV4-11 [12]): 3.8%
Activity (MV4-11 [13]): 33.5%
IC50 [14]: 8.29 µM
Activity (MV4-11 [15]): 83.18%
inhibition [16]: < 40%
Activity (MV4-11 [17]): 49.5%
Activity (MV4-11 [18]): 0.28%
